Experiment: Toxicity liver stage against HepG2, at 10uM
Format: cell-based
Parameters: test concentration 10 uM, cell line HepG2-A16-CD81EGFP
Details: human, HepG2-A16-CD81EGFP cells; read-out: INHIBITION
Summary of the method: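 Uninfected HepG2-A16-CD81EGFP cells, 3 × 10^3 per well, 1536-well, plated on prespotted compound at 10 μM final, parasite-free screening media added to match infected plates; puromycin 10 μM positive, DMSO 0.5% negative; run in parallel with 48 h PbLuc assay at 37 °C, 5% CO2; viability by CellTiter-Glo luminescence, normalized to controls.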

Compound | cytotoxicity at 10 µM [%]
Cn1ccnc1SCCNc1cc(N2CCOCC2)ncn1 | 4.91
CC(=O)N1CCN(Cc2cccs2)CC2(CC(=O)N(C)C2)C1 (stereo unspecified) | 1.7
CN(C)C(=O)CN1CCC2(COCc3cnc(N4CCOCC4)nc32)C1 (stereo unspecified) | -70.5
Cc1cc(=O)c(C(=O)N2CCN(C)c3ccccc3C2)c[nH]1 | 3.53
Cc1cc(N2CCN(C(=O)c3cc(Cl)c[nH]3)CC2)nc(N)n1 | -6.28
COCCC(=O)N1CCC2(COCc3cnc(-c4cccnc4)nc32)C1 (stereo unspecified) | -115
CCn1c(C2CCN(C(=O)c3ccc4sc(C)nc4c3)CC2)n[nH]c1=O | -18
CN1CCCCCC1C(=O)N1CCN(c2ccccc2C#N)CC1 (stereo unspecified) | -7.17
CC(C)CNC(=O)[C@H]1CCS(=O)(=O)[C@@H]2CN(Cc3cccnc3)C[C@H]12 | -2.36
CCOc1ccccc1CSCCn1nc2ccccn2c1=O | 1.88
CCn1ncc2[nH]c(-c3cc(OC)c(OC)cc3OC)nc21 | -2.61
CC(Cn1cccn1)NCc1nc(-c2ccsc2)no1 (stereo unspecified) | -8.42
O=C(Cc1ccc(F)cc1)N1CCCCC1c1ccn2ccnc2n1 (stereo unspecified) | -0.722
c1ccc2c(c1)COC1(CCCC1)N2 | 10.4
CCN(C)C(=O)Nc1cc(F)c(OC)cc1F | -10.4
O=c1c(Cc2ccccc2)c(O)ccn1Cc1cccs1 | 10.2
Cc1nn(C)c(C)c1OCC(=O)NCC(O)c1ccsc1 (stereo unspecified) | 2.27
CC(C)N(Cc1cccc(F)c1)Cc1nc2c(cnn2C)c(=O)[nH]1 | -10.5
CS(=O)(=O)N1CCN(C(=O)CCC2CCCO2)CC1 (stereo unspecified) | 0.815
OCC1(NCc2cnc(-c3ccccn3)s2)CCOCC1 | 9.32
Cc1nc(C(=O)N2CCCC2c2c(C)nn(C)c2C)ccc1C#N (stereo unspecified) | -6.16
CC(=O)N1CCCC2(C1)CN(C(=O)c1ccncc1)CCO2 (stereo unspecified) | -78.7
Cc1nccn1CCC1CCCCN1Cc1cnc(N(C)C)nc1 (stereo unspecified) | 1.45

Compound | cytotoxicity at 10 µM [%]
O=C(O)CCCC(=O)NCC1(O)CCN(c2ccnc3cccnc23)C1 (stereo unspecified) | 5.09
COc1cc(-n2ccnc2-c2ccc(C(=O)O)s2)ccc1NC(C)=O | 2.74
COc1ccc(N2CCNC(C(N)=O)C2)cc1 (stereo unspecified) | -4.8
COc1cccc2ccc(CN3CCN(c4cccnc4)CC3)nc12 | -8.66
O=C(Nc1ccc(F)cc1)N1CCC(CO)(Nc2ccccc2)CC1 | 2.94
CCOCc1cncc2c1CCN(S(=O)(=O)c1ccccc1)C2 | 14.6
CC(C)N(C)S(=O)(=O)N1CCCC1CC(=O)c1cccs1 (stereo unspecified) | 5.17
O=C1CC2(CCN(C(=O)c3ccccc3)C2)Nc2ccccc2N1 (stereo unspecified) | 9.98
CCOc1cc(C)nc(N2CCN(C(=O)c3cc(Cl)c[nH]3)CC2)n1 | 6.81
Cc1ccc2nc(C(=O)N3CC(n4nc(C)cc4C)C3)cn2c1 | 5.53
CC(C)n1ccnc1CN1C(=O)OC[C@@H]1c1ccccc1 | -8.48
O=C(O)CCc1cc2n(n1)CCN(Cc1cnc(N3CCCC3)nc1)C2 | -1.89
CCOC(=O)CC1CCCCN1C(=O)c1cc(=O)[nH]c(=O)[nH]1 (stereo unspecified) | 5.76
Cc1ccc2c(c1)[C@@H](CC(=O)N1CCN(C)CC1)CCO2 | -11.1
O=C1CO[C@H]2CN(Cc3cccnc3)C[C@H]2N1 | -4
O=C(CCOc1ccccc1)N1CCC(Nc2cccnn2)CC1 | -9.29
O=C(c1ccc[nH]1)N1CCCC2(CCN(c3ccsc3)C2=O)C1 (stereo unspecified) | -0.449
O=C(CC1CCCC1)N1C[C@H](OCc2ccncc2)[C@H]2OCCC[C@H]21 | 2.75
COC(=O)c1ccc(NC(=O)CCNCc2ccco2)cc1 | -3.64
CC1=N[C@@]2(CC[C@@H]3CN(CC(=O)N(C)C)C[C@@H]32)C(=O)N1CC(C)C | 9.66
CN1CC[C@H]2CN(C(=O)c3ccc4sc5c(c4c3)CCNC5=O)C[C@H]21 | -0.193
CC(Cc1cccnc1)Nc1ncnc2cccc(F)c12 (stereo unspecified) | 26.3
CCc1cnc(N2C[C@@H]3[C@@H](C(=O)NC(C)C)CCS(=O)(=O)[C@@H]3C2)nc1 | -146

Compound | cytotoxicity at 10 µM [%]
Cc1noc(CCCC(=O)Nc2ncccc2Br)n1 | -15.7
CCC(=O)N1CCCC(c2ncc3c(n2)CCN(C)C3)C1 (stereo unspecified) | -8.77
COC(=O)CCNC(=O)c1cc(-c2ccc(OC)cc2)nn1C | 4.75
CCN1CCCC(c2c(-c3ccccc3)ncn2Cc2cccnc2)C1 (stereo unspecified) | -6.75
Cc1ccc(C(=O)Nc2nnc(CC(C)C)s2)c(-n2cnnn2)c1C | -147
Cc1ocnc1CNC(=O)Nc1ccc(N2CCOC(C)C2)cc1 (stereo unspecified) | -2.8
COCCN(Cc1ccco1)Cc1nc(-c2ccc(C)c(F)c2)no1 | 3.68
CCn1cnnc1CNC(=O)N1CCOC(c2ccc(F)cc2)C1 (stereo unspecified) | 5.53
COc1ccc(F)c(NCC(C)(C)S(C)(=O)=O)c1 | -3.18
N#Cc1ccc(N2CCN(c3nccs3)CC2)nc1 | 31
CC(=O)NCC(=O)N1Cc2cnc(CC(C)C)nc2C1 | -6.12
CC(C)Cc1nc(CCn2cncn2)n(-c2ccc3c(c2)OCCO3)n1 | 12.5
CC1CS(=O)(=O)CCN1CCCc1ccc(Cl)cc1 (stereo unspecified) | 9.28
CCc1c(C)nn(CC(=O)NC(C)c2n[nH]c(C)n2)c1C (stereo unspecified) | -14.1
CSCCC(NC(N)=O)C(=O)NCc1cnn(-c2ccccc2)c1 (stereo unspecified) | 5.79
CCc1nc(CC(=O)NC(C#N)CC)cs1 (stereo unspecified) | 10.3
OCC(CO)Nc1ccc2ccc(Cl)c(Cl)c2n1 | -8.82
CN(C1CCCCC1)S(=O)(=O)N1CCN(Cc2ccco2)CC1 | -81.7
Cn1ncc2c1CN(C(=O)Cc1ccccn1)CC2COCC1CC1 (stereo unspecified) | -73.6
CCS(=O)(=O)N1CCn2c(COCC3CCOCC3)cnc2C1C (stereo unspecified) | 11
CCN(CC)Cc1ccc(C(=O)N2CCN(CC(C)O)CC2)cc1 (stereo unspecified) | -12.6
NCC1Cc2cc(-c3cnccn3)cc(Cl)c2O1 (stereo unspecified) | 6.82
CC(OCC1CC1)C(=O)N1CCCN(c2ncccc2C#N)CC1 (stereo unspecified) | -11.6

Compound | cytotoxicity at 10 µM [%]
CC(Cn1cccn1)NC(=O)NCCCN1CCCCCC1=O (stereo unspecified) | 12.3
Cc1nc(CCNC(Cc2ccncc2)C(F)(F)F)cs1 (stereo unspecified) | -1.48
Cc1ccc(C)c(NC(=O)Nc2c[nH]c(=O)[nH]c2=O)c1 | 0.0452
CCn1cc(NC(=O)NCCc2ccc3c(c2)OCO3)cn1 | 2.04
Cc1c(CS(C)(=O)=O)cccc1NCCCC1CCCC1 | 17.5
C[C@@H](O)CNC(=O)c1nc(CC(=O)Nc2cccc(C(F)(F)F)c2)no1 | 8.35
CCn1c(CC2CCN(S(=O)(=O)N3CCCCC3)CC2)nn(C)c1=O | 1.58
COc1ccc(CNCc2c(C)nn(C)c2N2CCOCC2)cc1 | -1.32
Cc1cc(NC(=O)CN2CCN(C3CCCC3)C(=O)C2)nn1C | 0.825
COc1cccc2c1ccn2CCC(=O)N1CCCC(C(=O)O)C1 (stereo unspecified) | 2.11
COCCN1CCC2(CCCN(C(=O)c3ccoc3C)C2)C1=O (stereo unspecified) | 0.369
CCCc1nc(C(=O)N[C@H]2COC[C@@H]2N2CCN(C)CC2)cs1 | -23.8
CN(C)S(=O)(=O)N1CCC2(CCCN(Cc3ccc(F)cc3)C2=O)C1 (stereo unspecified) | -9.67
CC(Cn1cccn1)NC(=O)NCCc1ccc(Cl)s1 (stereo unspecified) | -3.56
O=C(NCCS(=O)(=O)N1CCc2ccccc21)c1c(O)cc(F)cc1F | 0.217
O=C(Cn1cc(I)cn1)Nc1cccnc1 | -2.59
Cc1nnc2n1CCN(C(=O)c1cc(C)n(-c3ccccn3)c1C)C2 | 0.765
O=C(c1ccoc1)N1CC[C@H]2[C@H]1CCN2CC1CC1 | 2.5
CS(=O)(=O)CCn1ccc(NC(=O)c2c(F)cccc2F)n1 | 18.2
O=c1c2cccnc2cnn1CC(O)c1cccc(C(F)(F)F)c1 (stereo unspecified) | -3.67
CC(C)N(Cc1nccn1C)C(=O)c1cnc(O)cn1 | -1.82
CN(C)Cc1cnc(C2CN(C(=O)c3ccccc3Cl)CCO2)[nH]1 (stereo unspecified) | 1.07
c1cc(CNCC2CNc3ccnn3C2)cc(N2CCOCC2)n1 (stereo unspecified) | -5.13

Compound | cytotoxicity at 10 µM [%]
COc1cccc(-n2cc3[nH]c(=O)[nH]n3c2=O)c1 | -6.47
O=C(NC1CC1)N1CCN(c2cnccn2)CC1 | -7.39
O=C(CC(F)(F)F)N1C[C@H]2CN(CC3CC3)C(=O)[C@H]2C1 | 0.493
CN(CCOc1ccccc1)C(=O)Nc1cccn(C)c1=O | -11.3
CCS(=O)(=O)N1CCCn2nnc(CNC(C)=O)c2C1 | -113
CCCn1cc(-c2cc(-c3cnc(OC)nc3)c(C#N)c(N)n2)c(C)n1 | 2.89
Cc1ccc(Cn2cc(Br)c(NS(C)(=O)=O)n2)cc1 | 0.22
CC(NCc1ccncc1)c1ccc(N2CCN(C)CC2)c(F)c1 (stereo unspecified) | 27.8
O=C(C1CCOCC1)N1CCO[C@@H]2[C@@H](OCc3ccncc3)CC[C@@H]21 | 8.5
CN(Cc1ccsc1)C(=O)C1CCC(=O)N(Cc2ccccn2)C1 (stereo unspecified) | 0.0228
CCS(=O)(=O)c1ccccc1N1CCC(N)CC1 | 3.03
CC(C)c1ccc(NC2CCCN(Cc3ccncc3)C2)cc1 (stereo unspecified) | -10.8
CN(C)C(=O)c1ccc(C2CCCN2C(=O)c2cccc3c2OCC3)s1 (stereo unspecified) | 4.1
Cn1ccnc1CN1CCC2(CC1)CCN(c1ccccc1)C2=O | -9.06
Cc1noc(CCCNC(=O)CNC(=O)c2cc3ccccc3[nH]2)n1 | 4.81
Cc1ccccc1N1CCCN(C(=O)CCCn2ccnc2C)CC1 | -3.3
Cc1cccc(S(=O)(=O)N2C[C@@H]3C[C@H](C(=O)NCC(C)C)[C@H](C2)O3)c1 | 6.53
CCn1c(NCc2ccco2)nc2c(C)nn(C)c2c1=O | 2.48
CN1C(=O)CCCC12CCCN(C(=O)c1ccoc1)C2 (stereo unspecified) | -4.04

From ChEMBL document CHEMBL4513216, “Probing the Open Global Health Chemical Diversity Library for Multistage-Active Starting Points for Next-Generation Antimalarials” (ACS Infect Dis, 2020)
